Results: ChEMBL document CHEMBL1145963, “Identification, synthesis, and activity of novel blockers of the voltage-gated potassium channel Kv1.5” (J Med Chem, 2003)
Values joined by “and” are separate entries in the source; they are usually repeats but may differ in a detail not shown here. Identical values can stand only once.

Key:
[1] = biological target: hERG (KCNH2) (Homo sapiens, UniProt Q12809); test: Inhibition of human Potassium channel HERG expressed in Xenopus oocytes at 10 uM; format: cell-based, Oocyte; details: Xenopus oocytes expressing human hERG
[2] = biological target: Potassium voltage-gated channel subfamily A member 3 (Homo sapiens, UniProt P22001); test: Inhibition of human voltage-gated potassium channel subunit Kv1.3 expressed in Xenopus oocytes; format: cell-based, Oocyte
Summary of the method: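 Kv1.3 was expressed in Xenopus oocytes and recorded by two-microelectrode voltage clamp, handled like the Kv1.5 assay. Compounds were diluted from a 10 mM DMSO stock into ND96 superfusate. Percent inhibition of the control current at 3–4 concentrations was fitted with a variable-slope dose–response equation to give IC50.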

[3] = biological target: T1, Potassium voltage-gated channel subfamily A member 5 (Homo sapiens, UniProt P22460); test: Inhibition of human voltage-gated potassium channel subunit Kv1.5 expressed in Xenopus oocytes; format: cell-based, Oocyte
Summary of the method: (§1)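 Compounds came from a 10 mM DMSO stock diluted into ND96. Read-out was percent inhibition of the compound-free control current. For IC50, 3–4 concentrations were each tested at least twice and fitted with a variable-slope Hill equation.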

[4] = biological target: T1, Potassium voltage-gated channel subfamily A member 5; test: Inhibition of human voltage-gated potassium channel subunit Kv1.5 expressed in Xenopus oocytes at 10 uM; format: cell-based; details: Oocyte
Summary of the method: as §1, with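 “Human Kv1.5 cRNA (0.2–0.5 ng) was injected into Xenopus oocytes kept at 18 °C. […] Compounds” for “Compounds”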

T1 sequence (P22460 whole entry): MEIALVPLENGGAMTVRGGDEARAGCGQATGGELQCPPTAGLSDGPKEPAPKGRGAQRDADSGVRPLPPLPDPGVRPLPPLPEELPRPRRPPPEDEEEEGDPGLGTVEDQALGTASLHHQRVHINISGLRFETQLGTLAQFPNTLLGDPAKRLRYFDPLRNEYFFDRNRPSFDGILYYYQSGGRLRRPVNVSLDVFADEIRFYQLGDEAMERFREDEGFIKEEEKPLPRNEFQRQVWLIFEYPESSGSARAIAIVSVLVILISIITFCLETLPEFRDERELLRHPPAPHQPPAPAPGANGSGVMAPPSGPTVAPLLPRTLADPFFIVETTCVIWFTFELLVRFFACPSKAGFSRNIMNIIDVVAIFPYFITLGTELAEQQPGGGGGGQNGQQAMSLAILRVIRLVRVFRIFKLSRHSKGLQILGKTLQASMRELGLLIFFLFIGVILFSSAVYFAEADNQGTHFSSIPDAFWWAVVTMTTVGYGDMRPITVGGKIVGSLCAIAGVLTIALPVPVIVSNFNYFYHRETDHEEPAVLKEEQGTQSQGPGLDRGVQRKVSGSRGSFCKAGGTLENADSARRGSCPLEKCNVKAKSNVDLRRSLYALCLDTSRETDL
Chain of Potassium voltage-gated channel subfamily A member 3 (P22001 whole entry): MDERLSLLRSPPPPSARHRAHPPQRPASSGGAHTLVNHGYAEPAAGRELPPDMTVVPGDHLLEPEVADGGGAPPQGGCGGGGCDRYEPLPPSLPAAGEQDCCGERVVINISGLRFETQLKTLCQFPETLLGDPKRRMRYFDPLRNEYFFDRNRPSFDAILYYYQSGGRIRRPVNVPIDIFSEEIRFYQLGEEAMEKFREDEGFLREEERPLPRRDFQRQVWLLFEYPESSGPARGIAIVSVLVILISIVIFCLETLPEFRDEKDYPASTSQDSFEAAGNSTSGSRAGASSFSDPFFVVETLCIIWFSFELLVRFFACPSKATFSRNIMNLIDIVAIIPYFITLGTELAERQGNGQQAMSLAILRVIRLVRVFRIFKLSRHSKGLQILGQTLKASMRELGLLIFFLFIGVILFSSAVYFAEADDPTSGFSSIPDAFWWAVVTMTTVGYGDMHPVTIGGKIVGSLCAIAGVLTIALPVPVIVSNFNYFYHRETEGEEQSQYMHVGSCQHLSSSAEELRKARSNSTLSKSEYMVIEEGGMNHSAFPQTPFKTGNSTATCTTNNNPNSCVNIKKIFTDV
Chain of hERG (KCNH2) (Q12809 whole entry): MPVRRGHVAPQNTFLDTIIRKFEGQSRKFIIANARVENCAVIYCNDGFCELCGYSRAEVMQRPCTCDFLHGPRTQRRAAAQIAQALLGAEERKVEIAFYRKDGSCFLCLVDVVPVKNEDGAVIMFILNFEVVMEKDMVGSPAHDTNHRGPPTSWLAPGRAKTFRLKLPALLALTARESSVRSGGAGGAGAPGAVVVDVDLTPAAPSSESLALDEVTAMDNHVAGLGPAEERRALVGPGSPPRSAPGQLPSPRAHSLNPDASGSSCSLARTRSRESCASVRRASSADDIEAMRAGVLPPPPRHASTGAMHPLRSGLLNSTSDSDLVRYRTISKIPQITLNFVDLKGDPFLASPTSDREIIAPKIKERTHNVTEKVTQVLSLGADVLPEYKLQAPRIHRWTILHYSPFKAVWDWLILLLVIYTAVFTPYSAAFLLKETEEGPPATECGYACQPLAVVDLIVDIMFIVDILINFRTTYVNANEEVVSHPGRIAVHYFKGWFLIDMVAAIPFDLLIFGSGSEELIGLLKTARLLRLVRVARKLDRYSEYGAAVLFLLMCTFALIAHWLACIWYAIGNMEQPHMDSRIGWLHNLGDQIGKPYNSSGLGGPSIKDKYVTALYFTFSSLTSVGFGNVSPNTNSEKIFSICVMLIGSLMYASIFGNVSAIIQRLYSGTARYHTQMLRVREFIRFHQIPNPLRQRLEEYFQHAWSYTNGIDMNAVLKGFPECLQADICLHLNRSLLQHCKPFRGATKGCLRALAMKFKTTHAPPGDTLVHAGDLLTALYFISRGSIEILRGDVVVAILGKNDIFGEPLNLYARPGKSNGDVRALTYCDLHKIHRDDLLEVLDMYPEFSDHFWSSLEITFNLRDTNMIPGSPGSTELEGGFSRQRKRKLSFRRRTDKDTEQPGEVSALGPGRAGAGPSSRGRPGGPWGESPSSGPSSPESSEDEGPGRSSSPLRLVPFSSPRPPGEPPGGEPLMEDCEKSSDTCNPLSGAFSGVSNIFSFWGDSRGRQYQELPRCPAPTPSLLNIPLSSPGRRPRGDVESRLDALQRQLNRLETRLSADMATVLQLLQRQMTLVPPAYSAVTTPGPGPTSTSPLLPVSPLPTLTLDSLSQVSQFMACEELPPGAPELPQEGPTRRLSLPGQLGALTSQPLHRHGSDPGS

SMILES	IC50 [3]	also measured
C[C@H](OC(=O)NCc1ccccc1-c1ccccc1C(=O)NCCc1ccccn1)c1ccccc1	–	inhibition at 10 µM [1]: 11%; IC50 [2]: 500 nM
C[C@@H](CC(=O)NCc1ccccc1-c1ccccc1C(=O)NCCc1ccccn1)c1ccccc1	1000 nM	–
Cc1cccc(CNC(=O)OCc2ccccc2)c1-c1c(C)cccc1C(=O)NCCc1ccccn1	1700 nM	–
Cc1cccc(CNC(=O)OCc2ccccc2)c1-c1c(C)cccc1C(=O)NCCC(C)C	1000 nM and 1300 nM	–
CC(C)CCNC(=O)c1ccncc1-c1ccccc1CNC(=O)OCc1ccccc1	12000 nM	–
O=C(NCc1ccccc1-c1ccccc1C(=O)NCc1ccc(F)cc1F)OCc1ccccc1	1200 nM	–
CC(C)CCNC(=O)c1ccccc1-c1ccncc1CNC(=O)OCc1ccccc1	7000 nM	–
COc1ccc(S(=O)(=O)NC(=O)NCc2ccccc2-c2ccccc2C(=O)NCc2ccc(F)cc2F)cc1	–	inhibition [4]: 7%
CN(C)CC(C)(C)CNC(=O)c1ccccc1-c1ccccc1CNC(=O)OCc1ccccc1	2200 nM	–
CC(C)CCNC(=O)c1ccccc1-c1ccccc1CNCCc1ccccc1	4000 nM	–
CC(C)CCNC(=O)c1cccnc1-c1ccccc1CNC(=O)OCc1ccccc1	7800 nM	–
O=C(NCc1ccccc1-c1ccccc1C(=O)NCCc1ccccn1)OCc1ccccc1	–	inhibition at 10 µM [1]: 7%; IC50 [2]: 2300 nM
CC(C)CCOC(=O)c1ccccc1-c1ccccc1CNC(=O)OCc1ccccc1	–	inhibition [4]: 8%
O=C(NC1CCCCC1)c1cccc2cccc(NS(=O)(=O)c3ccc(Cl)cc3)c12	9500 nM	–
